ChEMBL document CHEMBL4673223, “Synthesis, Biological, and Structural Explorations of New Zwitterionic Derivatives of 14- O-Methyloxymorphone, as Potent μ/δ Opioid Agonists and Peripherally Selective Antinociceptives” (J Med Chem, 2019)
Calls of active or inactive are those of the source. The rule behind the calls is not given here.

How the values were obtained:
[1] = organism: Rattus norvegicus; assay: Selectivity index, ratio of Ki for displacement of [3H][Ile5,6]deltorphin II from delta opioid receptor in rat brain membranes to Ki for displacement of [3H]DAMGO from mu opioid receptor in rat brain membranes; assay type: cell membranes
In short: (§1)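 Rat brain membranes (cerebella removed; 0.3–0.5 mg protein) in 50 mM Tris-HCl, pH 7.4, were incubated 45 min at 35 °C with 1 nM [3H]DAMGO (MOR) or 0.5 nM [3H][Ile5,6]deltorphin II (DOR) plus varied test concentrations. Nonspecific binding was set with 10 μM naloxone. Samples were GF/C filtered, washed and scintillation counted. Ki was obtained by Cheng–Prusoff; duplicates, 3–4 experiments.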

[2] = molecular target: Delta-type opioid receptor (Homo sapiens) (UniProt P41143); assay: Displacement of [3H]diprenorphine from human DOR expressed in CHO cell membranes incubated for 60 mins liquid scintillation counting assay; details: Cell membrane, filed as agonist
Chain of Delta-type opioid receptor (Homo sapiens) (P41143 whole entry): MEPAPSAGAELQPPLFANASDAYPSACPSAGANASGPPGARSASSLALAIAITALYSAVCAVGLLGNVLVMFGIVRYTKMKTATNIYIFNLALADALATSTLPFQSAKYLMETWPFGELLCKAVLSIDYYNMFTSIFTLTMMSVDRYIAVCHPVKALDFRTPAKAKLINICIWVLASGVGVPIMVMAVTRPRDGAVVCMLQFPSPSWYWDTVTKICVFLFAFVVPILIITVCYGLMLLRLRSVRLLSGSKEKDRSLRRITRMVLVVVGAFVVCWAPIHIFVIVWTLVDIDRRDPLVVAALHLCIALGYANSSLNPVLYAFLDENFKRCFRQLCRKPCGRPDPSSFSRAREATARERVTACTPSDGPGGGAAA
In short: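 Membranes from CHO cells expressing human DOR (15–20 μg) in 50 mM Tris-HCl, pH 7.4, were incubated with 0.2 nM [3H]diprenorphine and varied test concentrations for 60 min at 25 °C. Nonspecific binding was set with 1–10 μM unlabeled diprenorphine. Samples were GF/C filtered and scintillation counted.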

[3] = Selectivity index, ratio of Ki for displacement of [3H]U69,593 from kappa opioid receptor in guinea-pig brain membranes to Ki for displacement of [3H]DAMGO from mu opioid receptor in rat brain membranes; assay type: cell membranes
In short: (§2)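 Guinea-pig brain membranes (0.3–0.5 mg protein) in 50 mM Tris-HCl, pH 7.4, were incubated with 1 nM [3H]U69,593 for 30 min at 30 °C, with 10 μM naloxone defining nonspecific binding. MOR was measured on rat brain membranes with 1 nM [3H]DAMGO for 45 min at 35 °C. Samples were filtered and scintillation counted, and Ki was obtained by Cheng–Prusoff; duplicates, 3–4 experiments.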

[4] = tested on: Mus musculus; assay: Antinociceptive activity in CD1 mouse assessed as inhibition of the writhing response at 50 ug/kg, sc and co-administered with 1 mg/kg naloxone methiodide and measured after 30 mins post dose by acetic acid-induced writhing assay; assay type: functional, organism-based; details: dose 50.0 µg/kg
In short: (§3)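 Male CD1 mice (30–35 g) received the agonist sc in saline (10 μL/g) together with sc naloxone methiodide 1 mg/kg. At 25 min, 0.6% acetic acid was given ip, and writhes were counted over a 10 min observation period (30 min post-dose). Results were expressed as mean writhes versus saline control and agonist-alone groups; n = 6–7 mice per group; ANOVA with Tukey post hoc.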

[5] = tested on: Mus musculus; assay: Antinociceptive activity in CD1 mouse assessed as inhibition of the writhing response at 200 ug/kg, sc and co-administered with 1 mg/kg naloxone methiodide and measured after 30 mins post dose by acetic acid-induced writhing assay; assay type: functional, organism-based; details: dose 200.0 µg/kg; in short: as §3
[6] = molecular target: Mu-type opioid receptor (Homo sapiens) (UniProt P35372); assay: Agonist activity at human MOR expressed in CHO cell membranes incubated for 60 mins scintillation counting assay relative to DAMGO; details: Cell membrane, filed as agonist
Chain of Mu-type opioid receptor (Homo sapiens) (P35372 whole entry): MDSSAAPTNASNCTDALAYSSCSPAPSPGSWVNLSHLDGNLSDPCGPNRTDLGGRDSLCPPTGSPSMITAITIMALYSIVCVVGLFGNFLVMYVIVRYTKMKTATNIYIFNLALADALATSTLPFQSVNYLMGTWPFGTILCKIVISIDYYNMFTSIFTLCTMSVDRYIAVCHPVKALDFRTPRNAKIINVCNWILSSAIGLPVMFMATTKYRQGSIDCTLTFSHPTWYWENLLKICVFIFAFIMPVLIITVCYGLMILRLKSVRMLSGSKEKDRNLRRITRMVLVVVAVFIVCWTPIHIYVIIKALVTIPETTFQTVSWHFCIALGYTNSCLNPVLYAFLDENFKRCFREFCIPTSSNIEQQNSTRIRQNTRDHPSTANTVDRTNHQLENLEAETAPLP
In short: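 CHO-hMOR or CHO-hKOR membranes (5–10 μg) were incubated 60 min at 25 °C in HEPES/MgCl2/NaCl buffer, pH 7.4, with 0.05 nM [35S]GTPγS, 10 μM GDP and varied test concentrations. Nonspecific binding was set with 10 μM GTPγS. Samples were filtered and scintillation counted. % stimulation was taken from concentration–response curves relative to the full agonist (DAMGO for MOR, U69,593 for KOR). Duplicates, 3–4 experiments.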

[7] = molecular target: Mu-type opioid receptor (Rattus norvegicus, UniProt P33535); assay: Displacement of [3H]DAMGO from mu opioid receptor in rat brain membranes incubated for 45 mins by liquid scintillation counting method; assay type: cell membranes, Membrane; in short: as §1
Chain of Mu-type opioid receptor (P33535 whole entry): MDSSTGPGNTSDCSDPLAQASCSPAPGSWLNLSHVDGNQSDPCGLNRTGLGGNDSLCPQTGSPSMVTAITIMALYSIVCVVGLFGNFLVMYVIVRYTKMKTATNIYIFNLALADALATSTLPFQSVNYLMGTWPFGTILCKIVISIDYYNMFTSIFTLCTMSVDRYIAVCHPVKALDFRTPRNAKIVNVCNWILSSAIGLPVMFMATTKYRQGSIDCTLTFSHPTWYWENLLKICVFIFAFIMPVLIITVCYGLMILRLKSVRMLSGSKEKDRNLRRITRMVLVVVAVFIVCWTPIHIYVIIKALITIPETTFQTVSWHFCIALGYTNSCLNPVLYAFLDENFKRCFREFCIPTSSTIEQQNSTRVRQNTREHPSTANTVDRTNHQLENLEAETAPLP

[8] = molecular target: Kappa-type opioid receptor (Cavia porcellus, UniProt P41144); assay: Displacement of [3H]U69,593 from kappa opioid receptor in guinea-pig brain membranes incubated for 30 mins by liquid scintillation counting method; assay type: cell membranes, Membrane; in short: as §2
Chain of Kappa-type opioid receptor (P41144 whole entry): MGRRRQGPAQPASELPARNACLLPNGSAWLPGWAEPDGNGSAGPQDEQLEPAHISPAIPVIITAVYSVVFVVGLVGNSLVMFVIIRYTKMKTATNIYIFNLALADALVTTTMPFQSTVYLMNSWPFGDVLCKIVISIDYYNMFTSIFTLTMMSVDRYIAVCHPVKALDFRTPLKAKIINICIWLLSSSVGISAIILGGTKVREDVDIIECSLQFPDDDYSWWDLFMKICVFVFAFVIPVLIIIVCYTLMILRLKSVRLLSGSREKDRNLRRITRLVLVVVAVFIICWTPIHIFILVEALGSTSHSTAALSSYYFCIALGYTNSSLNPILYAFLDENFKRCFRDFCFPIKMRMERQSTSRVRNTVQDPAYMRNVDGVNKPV

[9] = molecular target: Delta-type opioid receptor (Rattus norvegicus, UniProt P33533); assay: Displacement of [3H][Ile5,6]deltorphin II from delta opioid receptor in rat brain membranes incubated for 45 mins by liquid scintillation counting method; assay type: cell membranes, Membrane; in short: as §1
Chain of Delta-type opioid receptor (P33533 whole entry): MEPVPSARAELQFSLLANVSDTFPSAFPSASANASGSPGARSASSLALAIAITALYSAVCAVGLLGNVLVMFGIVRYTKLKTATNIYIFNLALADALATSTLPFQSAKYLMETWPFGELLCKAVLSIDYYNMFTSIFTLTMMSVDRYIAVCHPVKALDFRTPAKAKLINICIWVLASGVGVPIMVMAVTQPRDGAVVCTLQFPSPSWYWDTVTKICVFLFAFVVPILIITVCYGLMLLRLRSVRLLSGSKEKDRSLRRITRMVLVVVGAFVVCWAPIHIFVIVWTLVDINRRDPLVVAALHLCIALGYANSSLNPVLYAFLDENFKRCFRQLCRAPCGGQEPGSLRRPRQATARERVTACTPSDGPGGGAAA

Row | SMILES | Ratio Ki [1] | Activity [2] | Ratio Ki [3] | Activity [4] | Activity [5] | Activity [6] [%] | Ki [7] [nM] | Ki [8] [nM] | Ki [9] [nM]
1 | CO[C@@]12CC[C@@H](N[C@@H](CCCCN)C(=O)O)[C@@H]3Oc4c(O)ccc5c4[C@@]31CCN(C)[C@@H]2C5 | 6.3 | Active | 64 | inactive | – | – | – | – | –
2 | CO[C@@]12CC[C@@H](N[C@H](C(=O)O)C3CCCCC3)[C@@H]3Oc4c(O)ccc5c4[C@@]31CCN(C)[C@@H]2C5 | 0.8 | Active | 71 | inactive | – | – | – | – | –
3 | CO[C@@]12CC[C@@H](NCC(=O)NCC(=O)O)[C@@H]3Oc4c(O)ccc5c4[C@@]31CCN(C)[C@@H]2C5 | 1.6 | Active | 44 | – | inactive | – | – | – | –
4 | CC[C@H](N[C@@H]1CC[C@@]2(OC)[C@H]3Cc4ccc(O)c5c4[C@@]2(CCN3C)[C@H]1O5)C(=O)O | 0.7 | Active | 110 | inactive | – | 83 | – | – | –
5 | CO[C@@]12CC[C@@H](N[C@@H](Cc3c[nH]c4ccccc34)C(=O)O)[C@@H]3Oc4c(O)ccc5c4[C@@]31CCN(C)[C@@H]2C5 | 1.8 | Active | 13 | – | inactive | – | – | – | –
6 | CO[C@@]12CC[C@H](N[C@@H](Cc3ccccc3)C(=O)O)[C@@H]3Oc4c(O)ccc5c4[C@@]31CCN(C)[C@@H]2C5 | 3.9 | Active | 30 | – | – | – | 0.95 | 28.5 | –
7 | CO[C@@]12CC[C@@H](N[C@@H](Cc3ccccc3)C(=O)O)[C@@H]3Oc4c(O)ccc5c4[C@@]31CCN(C)[C@@H]2C5 | 0.4 | Active | 59 | – | – | – | 2.58 | 151 | 1.03
8 | CO[C@@]12CC[C@@H](N[C@@H](C)C(=O)O)[C@@H]3Oc4c(O)ccc5c4[C@@]31CCN(C)[C@@H]2C5 | – | Active | – | – | – | – | – | 63.7 | 7.71
